The source made the active and inactive calls. The calls are words filed in the database; no cut-off is given here. Bounds are passed on as bounds.

For series [1], the target named is T1, Dual specificity tyrosine-phosphorylation-regulated kinase 1A (Homo sapiens, UniProt Q13627). The series can be described thus: Inhibition of N-terminal His6-tagged recombinant human Dyrk1A expressed in Escherichia coli BL21 (DE3) using KKISGRLSPIMTEQ-NH2 as substrate after 15 mins in presence of [gamma-32]-ATP.
In series [2] the target is Dual specificity protein kinase CLK1 (Homo sapiens, UniProt P49759). The series can be described thus: Inhibition of recombinant human GST-tagged Clk1 expressed in Escherichia coli using RS repeat substrate peptide after 15 mins in presence of [gamma-32]-ATP.
Chain of Dual specificity protein kinase CLK1 (P49759 whole entry): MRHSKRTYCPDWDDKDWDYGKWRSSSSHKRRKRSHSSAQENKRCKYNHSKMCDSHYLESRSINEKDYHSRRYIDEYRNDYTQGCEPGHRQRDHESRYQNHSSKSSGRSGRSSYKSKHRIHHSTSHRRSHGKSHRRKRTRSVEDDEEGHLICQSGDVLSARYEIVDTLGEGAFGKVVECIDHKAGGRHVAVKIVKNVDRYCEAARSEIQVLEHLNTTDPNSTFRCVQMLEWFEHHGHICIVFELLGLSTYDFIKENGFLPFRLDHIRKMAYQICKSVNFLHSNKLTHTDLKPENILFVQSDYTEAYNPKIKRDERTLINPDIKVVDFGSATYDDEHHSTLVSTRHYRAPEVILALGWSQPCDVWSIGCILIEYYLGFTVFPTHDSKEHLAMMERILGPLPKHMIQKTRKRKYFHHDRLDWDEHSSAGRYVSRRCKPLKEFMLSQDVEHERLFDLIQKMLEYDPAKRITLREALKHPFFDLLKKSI
Series [3] addresses T1, Dual specificity tyrosine-phosphorylation-regulated kinase 1A. The series can be described thus: Inhibition of N-terminal His6-tagged recombinant human Dyrk1A expressed in Escherichia coli BL21 (DE3) using KKISGRLSPIMTEQ-NH2 as substrate at 1 uM after 15 mins in presence of [gamma-32]-ATP. The settings on record: 0.25 h.
The target of series [4] is Dual specificity protein kinase CLK2 (Mus musculus) (UniProt O35491). Description: Inhibition of recombinant GST-tagged mouse CLK2 using GRSRSRSRSRSR as substrate at 1 uM after 30 mins in presence of [gamma-32P]-ATP by scintillation counting method.
Chain of Dual specificity protein kinase CLK2 (Mus musculus) (O35491 whole entry, looked up): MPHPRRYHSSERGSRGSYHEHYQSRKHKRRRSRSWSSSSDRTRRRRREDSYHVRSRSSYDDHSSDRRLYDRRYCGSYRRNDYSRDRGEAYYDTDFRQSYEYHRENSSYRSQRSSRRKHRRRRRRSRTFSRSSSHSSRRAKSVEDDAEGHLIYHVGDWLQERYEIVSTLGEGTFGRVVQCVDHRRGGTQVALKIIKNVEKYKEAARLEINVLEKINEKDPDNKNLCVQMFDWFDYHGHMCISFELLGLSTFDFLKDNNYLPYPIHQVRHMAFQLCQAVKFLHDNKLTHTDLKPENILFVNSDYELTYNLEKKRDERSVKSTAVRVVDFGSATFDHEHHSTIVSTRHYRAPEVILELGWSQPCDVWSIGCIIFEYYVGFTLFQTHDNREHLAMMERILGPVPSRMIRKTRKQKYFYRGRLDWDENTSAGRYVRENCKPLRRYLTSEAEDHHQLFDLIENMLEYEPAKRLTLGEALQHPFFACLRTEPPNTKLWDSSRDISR
In series [5] the target is SRSF protein kinase 2 (Homo sapiens) (UniProt P78362). The series can be described thus: Inhibition of SRPK2 (unknown origin) at 1 uM. An outline of the steps:
(§1)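 Tested in a commercial kinase profiling panel at an ATP concentration of 100 μM. Data are the mean of duplicates that differed by less than 7%.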

The target of series [6] is Serine/threonine-protein kinase 17A (Homo sapiens) (UniProt Q9UEE5). The series can be described thus: Inhibition of STK17A (unknown origin) at 1 uM after 15 mins. The method in brief: as §1
Chain of Serine/threonine-protein kinase 17A (Homo sapiens) (Q9UEE5 whole entry): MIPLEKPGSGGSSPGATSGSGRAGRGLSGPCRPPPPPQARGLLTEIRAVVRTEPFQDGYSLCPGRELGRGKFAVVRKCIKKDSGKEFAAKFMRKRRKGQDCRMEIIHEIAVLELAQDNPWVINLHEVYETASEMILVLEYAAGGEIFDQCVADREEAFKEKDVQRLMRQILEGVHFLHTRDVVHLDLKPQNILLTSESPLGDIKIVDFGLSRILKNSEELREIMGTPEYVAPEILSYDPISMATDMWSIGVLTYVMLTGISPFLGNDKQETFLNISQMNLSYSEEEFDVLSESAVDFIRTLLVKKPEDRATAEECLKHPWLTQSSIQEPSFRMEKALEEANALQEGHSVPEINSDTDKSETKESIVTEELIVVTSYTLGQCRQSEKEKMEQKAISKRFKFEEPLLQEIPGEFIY
The target of series [7] is Myosin light chain kinase 2, skeletal/cardiac muscle (Homo sapiens) (UniProt Q9H1R3). Description: Inhibition of MLCK2 (unknown origin) at 1 uM after 15 mins. The method in brief:
as §1

Series [8] has as its target Dual specificity tyrosine-phosphorylation-regulated kinase 4 (Homo sapiens) (UniProt Q9NR20). The series can be described thus: Inhibition of DYRK4 (unknown origin) using KKISGRLSPIMTEQ-NH2 as substrate at 1 uM after 15 mins in presence of [gamma-32P]-ATP.
Series [9] concerns the target Dual specificity tyrosine-phosphorylation-regulated kinase 3 (Homo sapiens) (UniProt O43781). The series can be described thus: Inhibition of DYRK3 (unknown origin) using KKISGRLSPIMTEQ-NH2 as substrate at 1 uM after 15 mins in presence of [gamma-32P]-ATP.
A further series deals with T47D. Description: Cytotoxicity against human T47D cells assessed as growth inhibition after 5 days by MTT assay. Format: functional. The settings on record: 120 h. The method in brief:
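They were seeded at 5000 cells per well onto compound or DMSO (0.2% final). Plates were kept 5 days at 37 °C in 5% CO2 with no medium change, then read by MTT.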

A short description of series [10]: Cytotoxicity against HEK293 cells assessed as growth inhibition. Format: cell-based. The note with it: human. The method in brief:
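Cytotoxicity was tested in proliferating HEK293 cells with GI50 as the read-out. Data are the mean of at least two independent experiments.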

The next series concerns PBL. Description: Cytotoxicity against human PBL after 2 days by MTT assay. Format: cell-based. The settings on record: 48 h. The method in brief:
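Cells plated at 30 000 per well with test compounds or DMSO control for 2 days, then MTT read-out. LC50 reported as the mean of at least two independent experiments.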
Background: Formazan colour is commonly taken as a measure of viable cells.

In series [11] the target is T2, Dual specificity protein kinase CLK1/CLK4 (Homo sapiens, UniProt Q9HAZ1+P49759). Description: Inhibition of CLK1/4 in human T24 cells assessed as down regulation of EGFR expression after 3 days by Western blot analysis. Format: cell-based. The method in brief: (§2)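 T24 or MDA-MB-231 cells were grown in DMEM to 70% confluency. The medium was replaced with compound diluted in DMEM, and cells were kept 3 days. Total protein was immunoblotted with monoclonal antibodies in 3% BSA/PBS against EGFR, p70S6K α, PARP-1, ERK2, HDAC1, CD44, PCNA and GRP94.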
(A western blot detects proteins with antibodies after separation by electrophoresis.)

Series [12] concerns the target T2, Dual specificity protein kinase CLK1/CLK4. The series can be described thus: Inhibition of CLK1/4 in human T24 cells assessed as down regulation of HDAC1 expression at 5 uM after 3 days by Western blot analysis relative to control. Format: cell-based. An outline of the steps: as §2
For series [13] the target is unchanged. Description: Inhibition of CLK1/4 in human T24 cells assessed as down regulation of HDAC1 expression at 1.25 uM after 3 days by Western blot analysis relative to control. The format is cell-based. The method in brief: as §2
Series [14] shares this target. Description: Inhibition of CLK1/4 in human MDA-MB-231 cells assessed as down regulation of S6 kinase expression at 2.5 uM after 3 days by Western blot analysis relative to control. Format: cell-based. The method in brief:
as §2

For series [15] the target is unchanged. The series can be described thus: Inhibition of CLK1/4 in human HepG2 cells assessed as down regulation of HDAC1 expression at 20 uM after 3 days by Western blot analysis relative to control. Format: cell-based. An outline of the steps: (§3)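 HepG2 cells were grown in DMEM to 70% confluency, then the medium was replaced with compound diluted in DMEM. After 3 days, total protein was immunoblotted with monoclonal antibodies including HDAC1 and p70S6K.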

The target is the same in series [16]. The series can be described thus: Inhibition of CLK1/4 in human HepG2 cells assessed as down regulation of S6 kinase expression at 20 uM after 3 days by Western blot analysis relative to control. The format is cell-based. The method in brief:
as §3

The subject of series [17] is T-24. The series can be described thus: Down regulation of PCNA expression in human T24 cells at 1.25 to 10 uM after 3 days by Western blot analysis. Format: functional, cell-based. The method in brief: as §2
The test system of series [18] is T-24. Description: Down regulation of GRP94 expression in human T24 cells at 1.25 to 10 uM after 3 days by Western blot analysis. The format is functional, cell-based. An outline of the steps:
as §2

In series [19] the test system is MDA-MB-231. The series can be described thus: Down regulation of CD44 expression in human MDA-MB-231 cells at 2.5 to 20 uM after 3 days by Western blot analysis. The format is functional, cell-based. The method in brief: as §2
Series [20] has as its system MDA-MB-231. Description: Down regulation of PCNA expression in human MDA-MB-231 cells at 2.5 to 20 uM after 3 days by Western blot analysis. The format is functional, cell-based. The method in brief: as §2
Series [21] concerns MDA-MB-231. The series can be described thus: Down regulation of GRP94 expression in human MDA-MB-231 cells at 2.5 to 20 uM after 3 days by Western blot analysis. Format: functional, cell-based. The method in brief:
as §2

Chain of Dual specificity tyrosine-phosphorylation-regulated kinase 4 (Homo sapiens) (Q9NR20 whole entry): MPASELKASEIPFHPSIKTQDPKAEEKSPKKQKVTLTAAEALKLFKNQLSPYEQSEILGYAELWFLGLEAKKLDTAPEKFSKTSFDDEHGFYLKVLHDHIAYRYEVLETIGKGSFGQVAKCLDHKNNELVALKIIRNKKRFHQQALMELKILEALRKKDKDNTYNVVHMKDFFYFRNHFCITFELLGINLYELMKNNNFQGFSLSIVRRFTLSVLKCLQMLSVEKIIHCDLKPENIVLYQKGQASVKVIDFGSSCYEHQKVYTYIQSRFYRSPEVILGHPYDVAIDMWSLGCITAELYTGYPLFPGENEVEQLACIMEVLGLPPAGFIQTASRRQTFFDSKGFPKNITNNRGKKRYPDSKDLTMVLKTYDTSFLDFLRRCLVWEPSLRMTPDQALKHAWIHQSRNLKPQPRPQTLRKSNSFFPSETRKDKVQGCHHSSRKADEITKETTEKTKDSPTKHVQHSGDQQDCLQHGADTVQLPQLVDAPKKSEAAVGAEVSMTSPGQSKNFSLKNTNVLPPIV
Chain of Dual specificity tyrosine-phosphorylation-regulated kinase 3 (Homo sapiens) (O43781 whole entry): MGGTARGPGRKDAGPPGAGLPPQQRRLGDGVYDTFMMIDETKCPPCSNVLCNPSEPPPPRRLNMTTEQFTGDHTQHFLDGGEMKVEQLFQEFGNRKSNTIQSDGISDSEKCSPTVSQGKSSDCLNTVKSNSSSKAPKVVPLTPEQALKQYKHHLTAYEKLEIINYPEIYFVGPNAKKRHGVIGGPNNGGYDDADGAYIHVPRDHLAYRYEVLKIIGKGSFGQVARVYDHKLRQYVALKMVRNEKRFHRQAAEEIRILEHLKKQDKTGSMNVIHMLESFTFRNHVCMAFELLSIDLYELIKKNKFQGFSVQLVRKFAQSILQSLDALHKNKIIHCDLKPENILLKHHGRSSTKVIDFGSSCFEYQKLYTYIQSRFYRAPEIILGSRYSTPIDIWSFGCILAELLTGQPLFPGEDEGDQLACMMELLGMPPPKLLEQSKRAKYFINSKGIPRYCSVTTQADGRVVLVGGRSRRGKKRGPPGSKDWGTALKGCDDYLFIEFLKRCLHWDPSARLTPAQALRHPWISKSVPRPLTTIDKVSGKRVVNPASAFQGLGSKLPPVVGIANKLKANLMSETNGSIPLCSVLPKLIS
Chain of Myosin light chain kinase 2, skeletal/cardiac muscle (Homo sapiens) (Q9H1R3 whole entry): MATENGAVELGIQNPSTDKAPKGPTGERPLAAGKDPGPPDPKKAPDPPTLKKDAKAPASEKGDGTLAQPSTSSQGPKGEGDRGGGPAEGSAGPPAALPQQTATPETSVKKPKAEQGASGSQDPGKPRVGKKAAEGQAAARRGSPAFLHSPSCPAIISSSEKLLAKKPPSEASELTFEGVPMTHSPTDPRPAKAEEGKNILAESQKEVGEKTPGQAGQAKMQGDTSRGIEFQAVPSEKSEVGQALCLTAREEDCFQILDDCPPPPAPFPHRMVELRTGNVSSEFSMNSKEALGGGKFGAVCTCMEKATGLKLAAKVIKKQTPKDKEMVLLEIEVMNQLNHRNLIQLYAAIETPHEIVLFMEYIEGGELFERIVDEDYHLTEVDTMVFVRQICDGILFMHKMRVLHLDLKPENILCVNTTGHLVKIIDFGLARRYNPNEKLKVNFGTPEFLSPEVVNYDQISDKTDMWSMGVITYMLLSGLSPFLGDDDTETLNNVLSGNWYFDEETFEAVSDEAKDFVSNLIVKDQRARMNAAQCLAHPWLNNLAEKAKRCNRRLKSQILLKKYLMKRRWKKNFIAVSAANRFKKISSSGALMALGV
Chain of SRSF protein kinase 2 (Homo sapiens) (P78362 whole entry, looked up): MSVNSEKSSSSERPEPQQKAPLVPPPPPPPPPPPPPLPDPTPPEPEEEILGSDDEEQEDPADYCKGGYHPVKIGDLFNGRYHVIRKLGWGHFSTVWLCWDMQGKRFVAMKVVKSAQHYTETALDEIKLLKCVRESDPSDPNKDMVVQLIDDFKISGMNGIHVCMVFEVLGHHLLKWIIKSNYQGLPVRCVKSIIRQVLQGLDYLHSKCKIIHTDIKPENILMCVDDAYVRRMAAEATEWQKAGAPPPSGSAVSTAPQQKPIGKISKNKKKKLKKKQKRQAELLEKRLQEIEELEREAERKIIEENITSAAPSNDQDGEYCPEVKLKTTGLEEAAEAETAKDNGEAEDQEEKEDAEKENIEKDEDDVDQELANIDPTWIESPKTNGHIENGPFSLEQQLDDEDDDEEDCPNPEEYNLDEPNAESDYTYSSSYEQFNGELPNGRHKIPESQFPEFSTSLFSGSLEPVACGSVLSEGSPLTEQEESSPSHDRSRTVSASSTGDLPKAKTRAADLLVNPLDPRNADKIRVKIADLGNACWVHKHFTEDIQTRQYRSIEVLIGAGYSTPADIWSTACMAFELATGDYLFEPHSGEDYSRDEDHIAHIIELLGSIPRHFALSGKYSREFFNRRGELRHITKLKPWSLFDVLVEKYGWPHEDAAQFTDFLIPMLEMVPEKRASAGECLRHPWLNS

Take `COc1ccc2sc(C(=O)N(C)Cc3cccc(F)c3)cc2c1`: the IC50 in series [1] is 340 nM; in [2], 6.9 to 7 nM; in series [11], 2200 nM. In series [3], the inhibition at 1 µM stood at 72%. Also, the inhibition in [4] is 86%; in [5], 7%; in series [6], 32%; in [11] it was “Dose-dependent effect”; in series [12], 47.6%; in series [13], 13.6%. Further, the figures for the inhibition in series [14], in series [15] and in series [16] were 12.1%, 44% and 44%, respectively. For the same compound, the inhibition result in series [7], in [8] and in series [9] was “inactive” each time. Besides, the results for the GI50 (with T47D; in series [10]) were 15300 nM and greater than 30000 nM, respectively. In addition, in the series on PBL, the LC50 came to 29400 nM. The outcome with T-24 [17], in the series on T-24 [18], in the series with MDA-MB-231 [19], in the series on MDA-MB-231 [20] and in the series with MDA-MB-231 [21] was inactive.

The IC50 is the concentration that gives 50% inhibition. As usually defined, the inhibition is the share of the control response that was lost under treatment. For orientation: GI50 means the concentration giving 50% growth inhibition. What is called LC50 is the concentration that kills 50% of the test population. Lower therefore signals a more lethal substance.

For the origin of these results see ChEMBL document CHEMBL4014345, “Development of Selective Clk1 and -4 Inhibitors for Cellular Depletion of Cancer-Relevant Proteins” (J Med Chem, 2017).
